Test results: the EternaBench riboswitch data

System: MS2 coat protein
Test: apparent Kd, MS2 coat protein; higher = weaker binding; RNA-MaP array; FMN 200 µM where present
How it was run: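 The apparent Kd is the median of filtered binding-curve fits, one per cluster, to green signal normalised to red-channel RNA signal and control-cluster median Fmax. The clusters were on Illumina sequencing chips, and stalled E. coli RNA polymerase had transcribed the designs on them. Titration used SNAP-549-labelled MS2 coat protein from 0.7 or 1.5 nM, doubling to 3 µM, without and then with constant ligand, in 100 mM Tris-HCl pH 7.5, 80 mM KCl, 4 mM MgCl2, BSA, DTT, yeast tRNA and Tween-20.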

[1] = designed as: OFF switch for flavin mononucleotide, no ligand
[2] = ligand present: flavin mononucleotide, designed as: OFF switch for flavin mononucleotide
[3] = designed as: ON switch for flavin mononucleotide, no ligand
[4] = ligand present: flavin mononucleotide, designed as: ON switch for flavin mononucleotide

Sequence	apparent Kd [1] [nM]	apparent Kd [2] [nM]	apparent Kd [3] [nM]	apparent Kd [4] [nM]
UAAGUUGAGGAGAAGGGAGCACAUGAGGAUCACCCAUGUGGUUCUUUGUGCUCAGGAUAUCCAUGGAGCGCCGACGCGUUCCCG	89.2	15.6	–	–
AGUGUCGGCACAGGAUAUGAGAUGCCGGCAGACAUGAGGAUCACCCAUGUAAGCGACCCAGGCAGUCAGAAGGGUGAUCGACAA	–	–	156	44.4
CGCGCGGUGUAGAAGGGUGACAUGAGGAUCACCCAUGUGCGGAGGCGCCCAUUGACGCCUCCGCCACAGGAUAUACACCACGCC	–	–	46.8	66.9
AAAAAGUCAGGAUAUAGAAAAGGUCACGAAAGUGACAAAGGCUAGAAGGGACAUGAGGAUCACCCAUGUAAAAA	31.9	31.1	–	–
GGCGGCGCGGGCCACCGCAAAACCAGAAGGACAUGAGGAUCACCCAUGUAACAAAACAGGGCGGUGUAGGAUAUGGCAGACCCG	14.2	25	–	–
ACAUUUAAUACAGGAUAUGUUGGUAUACAAUAGAUUGGUUAUAACACAUCAACAGAAGGGUAGAACAUGAGGAUCACCCAUGUA	–	–	53.6	23.3
GAUGUAUUCGUAGGAUAUCCGUCGCCACCGUGUGGAGAAGGACGAACAUGAGGAUCACCCAUGUAUCAUGGUGUGGACGCUUUC	287	315	–	–
UAAUAUCUGUAGGAUAUCGGUGGAGCACACGUAUGAGAAGGGCAGACAUGAGGAUCACCCAUGUAUAGGGUCCG	26.8	41	–	–
CCCUCACAUGAGGAUCACCCAUGUCCUAGCAGGUCAGGAUAUAGCCCGCAUCCGCUGCGGCUAGAAGGGACAGCUG	–	–	244	105
UAAUAAAGUGUGAGGAUAUGCUGGUCCUUGGAUCAGCAGAAGGCACAUGAGGAUCACCCAUGUAAUAUAUAUAU	87.7	223	–	–
CGGCGCUGUCGAGAGGAUAUGCGGUGAUGGACAUGAGGAUCACCCAUGUUAGCGAUAGCAUCACGGUAGAAGGCUCUACGGCUGC	–	–	12	11.3
UGUUACUAGUAAGGAUAUACUUGCGAUAAGCUUGUAGAAGGUACAGUCUUUUGUAUAACACGUUUACAUGAGGAUCACCCAUGU	–	–	6.94	6.01
AACUGACAUGAGGAUCACCCAUGUCAGGAUAUGAUUUGACGAAAUAAAAUAAGUCAUAUCAGAAGGGACAUGGA	25.9	46.9	–	–
AUGCCAAAAGGAGGAUAUGGAGCCUUAUUGGCUCCAGAAGGCUUGACAUGAGGAUCACCCAUGUGGCAGUGGUCUAAUGACCAC	–	–	18.5	15.1
GUAUAUCACUCAGGAUAUCUGUAAUUUGUUGAAACAUGAGGAUCACCCAUGUUCAUGAAUUUAUAGGAGAAGGGAGAGAUAUAC	–	–	4.58	4.69
AAAUAAAGCAGUGUAUUAAGAUCACAUGAGGAUCACCCAUGUAGAAGGCUCGAGCAAAAUGCUCGAGAGGAUAUACAACACUGC	10.2	195	–	–
UAUAAAUUAAAAGGAUAUUCAUACCGGAAACGGACAUGAGGAUCACCCAUGUGGCGAAAGCCUUGGGAGAAGGUAUUAAAUAAU	–	–	268	263
UUUCAGUCAGGAUAUCGUUAAUUUAAUUGUUUGUAUUAGUUCGAGAAGGGACAUGAGGAUCACCCAUGUACUUU	24.3	25.5	–	–
GGUGUAGGAGGAUAUACAUGAGGAUCACCCAUGUGGCCACGUUGUAAGAUGACAUUAUGUAGAAGGCUUAGUGG	90.4	89.8	–	–
GGACAUGAGGAUCACCCAUGUCGAACAUGAGGAUCACCCAUGUAGGAUAUGCUACUCAAAGAGUAGCAGAAGGACAUGUGCCUU	53.7	51.2	–	–
UAAAUCAAGUCAGGAUAUCGUGCGGUUGGUCGUUACAUGAGGAUCACCCAUGUCUUCCGUUAGCUCGAGAAGGGACGUGAGCCC	–	–	40	11.5
GUCAGCUCGUGAGGAUAUACAACACUGCUUCGGCAGUGUAUUAAGAUCACAUGAGGAUCACCCAUGUAGAAGGCACGAGGUGAU	20.5	245	–	–
AAAAAGGCAGGAUAUACAAAAAAAAAAAAAAAAAAGGAGGGACAUGAGGAUCACCCAUGUAGAAGGGCCAAAAA	66.5	134	–	–
AGCCGAAGCGCAGGAUAUACAUGUAUACAUGAGGAUCACCCAUGUAGCAACACGUGGUAGUGAUUGUAGAAGGGUGCUCGGCGC	–	–	32.8	30
AAGAGCGAUUCUCCCUUCCUACAUGAGGAUCACCCAUGUACGAGAAGGCGCCGUGUAUACCACGGUGAGGAUAUCGUACGUUAC	5.23	10.3	–	–
UUGGACGUCGUAGGAUAUAUAGGAUAUUCCUACAUGAGGAUCACCCAUGUUGACAUGGAAGAAGGACAGAAGGACGAUGUCCAU	–	–	27.1	9.75
GAAAAACAUGAGGAUCACCCAUGUAGAAAUAUGGGAGGAUAUACAAAGUCGAAAGACAAAGUAGAAGGCCUAAAAG	–	–	146	26.9
AAUUUAAGAUGAGGAUAUUGACAUGAGGAUCACCCAUGUAUUUGGGAAUGUUUACUGAAUUCUUACAAGAAGGUAUACGAACUU	185	138	–	–

Sequence	apparent Kd [1] [nM]	apparent Kd [2] [nM]	apparent Kd [3] [nM]	apparent Kd [4] [nM]
UUGGACGUCGUAGGAUAUGUAGGAUAUUCCUACAUGAGGAUCACCCAUGUUGACAUGGCAGAAGGACAGAAGGACGAUGUCCAU	–	–	938	129
UUGUUAGGGAGAGGAUAUUGACAUGAGGAUCACCCAUGUAUUUGGGAGUGUUUACUGAAUUCUCACGAGAAGGCUUACAAAUUU	584	534	–	–
AGUCCGGAACAGAAGGACAUGAGGAUCACCCAUGUAGGAUAUGUUGUGCGGCGUUAGGGAGGUGCCUGCGUGUGGGCGGAUCUC	–	–	14.1	6.56
GGCGAGUGAGGAUAUCUGAUGUCUAACUUCGGUUAGACAUCAGAGAAGGCACAUGAGGAUCACCCAUGUCCGCC	19.3	17.1	–	–
UAAUCUCAGAUAGGAUAUAUAGGAUAACUUAAGACCUAACAUGAGGAUCACCCAUGUGAUUAUUCGUAGAAGGAUCAUUGAACC	–	–	206	217
UUGUUACAUGAGGAUCACCCAUGUGAGGAUAUGGCCCGCCCGGCGUGAGCUGGUUUUGUCAGAAGGCGCGUGGG	111	159	–	–
CCCAACGUAACGCCACGUUGAGAGCAGGAUAUUCCGCCGUGAUCUACAUGAGGAUCACCCAUGUGGAAGAAGGGCUACACAAAA	16.3	146	–	–
GCCAUCGCAUGAGGAUAUGCUCCCGUUUCGGGAGCAGAAGGCAUGCCAUAAGACAUGAGGAUCACCCAUGUAGUUAAGAUGGCA	–	–	5.71	5.75
GUAGCAUUCUGAGGAUAUUCAUACCGGAAACGGACAUGAGGAUCACCCAUGUGGCGAAAGCCUUGGGAGAAGGCAGUAUGCUAC	–	–	740	27.4
GCAGUAUCAGGAUAUACAUGAGGAUCACCCAUGUGACUCCAUAGGAAGCUAUGUGGAUGUAGAAGGGAUCACUG	54.6	183	–	–
UUUAUAAAUUAGAAGGCGGGAUGAAUUACAAUAGACAUGAGGAUCACCCAUGUGUAUUCAUGUCUUGAGGAUAUAGUCAUAUAU	–	–	271	110
AUUUUAACAUAGGAUAUCGAAUUUAUUAUUUAACGAGAAGGAUGAACAUGAGGAUCACCCAUGUGGUAUCAUGG	217	93.6	–	–
CUCAUGUUAGGAUAUGCGCUCGACGUAGUGGUUGAGCUCUAGCAGAAGGAACAUGAGGAUCACCCAUGUUUGCA	68.5	21.3	–	–
CAUAUGUCAGGAUAUUAUCUCAAGGUAUUCGUUACUAACGAUAAGAAGGGACAUGAGGAUCACCCAUGUGCCGC	18.4	24.2	–	–
UUAUGUUUUGUAGGAUAUCAUUAGAUUUGUAAUUUAAUUGUAAUUUAGAUAUGAGAAGGACAUUUACAUGAGGAUCACCCAUGU	16.1	11.5	–	–
UUGGACGUCGUAGGAUAUGUAGGAUAUUCCUACAUGAGGAUCACCCAUGUUGACAUGGAAGAAGUACAGAAGGACGAUGUCCAU	–	–	15.9	4.5
AUCUCGUCAGGAUAUCCUAGUAAUUGUUUCAUAUUUACGAUGGAGAAGGGACAUGAGGAUCACCCAUGUUGGUC	64.4	144	–	–
UAAAGUUAAGGAGGAUAUUACAUGAGGAUCACCCAUGUAAUGGGCUCGGUGUAAGAAGGCCUUGAGUCGAAGUUUCGGAUGAGG	9.55	21.4	–	–
UUAAAUCAUGUAGGAUAUGCAUGGCGAAGCUACGCAGAAGGACAUGAGGAUCACCCAUGUUCUGGCUACCGAGUACGGUGGCAA	20.5	81.2	–	–
AAAAAGCGAGGAUAUACAAAAGAGCGAAAGCUCAAAAGGAAACAUGAGGAUCACCCAUGUAGAAGGCGCAAGAA	21.7	20.3	–	–
UUUAUUUCGGCAGGAUAUACAUGUAUAUAUAUUUCUUUAUAUCUUAUUACAUGAGGAUCACCCAUGUAGAAGGGCCUUCUUAUC	47.7	46	–	–
GUGAAGUGAGGAUAUACGAGAGAGGCUGAACCGGACGAGAAGUAGAAGGCACAUGAGGAUCACCCAUGUACGGG	–	236	–	–
AGUCGGAGCAGAGGAUAUUACAUGAGGAUCACCCAUGUAGGUACCAAUAGCUGGAAACAGCAAUGUAAGAAGGCUGCUCCGACA	259	281	–	–
AGCUGGAGAGGAUAUACGUAGGUAAAAAAAGUCUGAUAACUACAUGAGGAUCACCCAUGUAGAAGGCUCUGGCA	16	43.8	–	–
GGACGUCAGAUUAACAUGAGGAUCACCCAUGUCUUUUGACAUGAGGAUAUGGAUCCUAAUUGGAUCCAGAAGGCAUGGACGUCC	–	–	1120	94.9
AGAAACUACGAGAAGGACAUGAGGAUCACCCAUGUUUCCACUUAGUGGCAUGUAGGAUAUCGUAGUUUCAGGAUCGUGAGAUCA	5.58	16.6	–	–
GCAAGUACGAGAGGAUAUUGACAUGAGGAUCACCCAUGUAUUUGGGAGUGUUCACUGAAUUCUUACGAGAAGGCUCGUACAUGC	246	232	–	–
